Laboratory results as given in ChEMBL document CHEMBL1772948, “Chemistry and biology of macrolide antiparasitic agents” (J Med Chem, 2011).
Converted amounts (≈) assume the structure as drawn.

How the values were obtained:
Toxoplasma gondii = test: Antiparasitic activity against Toxoplasma gondii 2F-1 expressing yellow fluorescent protein infected in HFF after 4 days; format: functional, organism-based; settings: 2F-1, 96 h
HFF = test: Cytotoxicity against HFF after 48 hrs by MTS assay; format: cell-based; settings: human
In short: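 Low-passage HFF seeded in 96-well plates and incubated 24h at 37 °C, then exposed to varying macrolide concentrations for 2 days; medium replaced with fresh medium plus MTS, 4h at 37 °C, absorbance 490 nm; CC50 = dose reducing viability by 50%.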

Bacillus subtilis = test: Antibacterial activity against Bacillus subtilis; format: functional

SMILES	IC50 (Toxoplasma gondii) [µM]	CC50 (HFF) [µM]	MIC (Bacillus subtilis) [µM]
CCCN1C[C@H](C)C[C@@](C)(O)[C@H](O[C@@H]2O[C@H](C)C[C@H](N(C)C)[C@H]2O)[C@@H](C)[C@H](O[C@H]2C[C@@](C)(OC)[C@@H](O)[C@H](C)O2)[C@@H](C)C(=O)O[C@H](CC)[C@@](C)(O)[C@H](O)[C@H]1C	16	139	0.6 (≈ 0.466 µg/mL)
CC[C@H]1OC(=O)[C@H](C)[C@@H](O[C@H]2C[C@@](C)(OC)[C@@H](O)[C@H](C)O2)[C@H](C)[C@@H](O[C@@H]2O[C@H](C)C[C@H](N(C)C)[C@H]2O)[C@](C)(OC)C[C@@H](C)CN(C(=O)NCc2ccccc2)[C@H](C)[C@@H](O)[C@]1(C)O	16	62	1.5 (≈ 1.32 µg/mL)
C=CCO[C@]1(C)C[C@@H](C)CN(C(=O)NCC)[C@H](C)[C@@H](O)[C@](C)(O)[C@@H](CC)OC(=O)[C@H](C)[C@@H](O[C@H]2C[C@@](C)(OC)[C@@H](O)[C@H](C)O2)[C@H](C)[C@H]1O[C@@H]1O[C@H](C)C[C@H](N(C)C)[C@H]1O	33	90	5 (≈ 4.23 µg/mL)
C=CCO[C@]1(C)C[C@@H](C)CN(C(=O)NCc2ccccc2)[C@H](C)[C@@H](O)[C@](C)(O)[C@@H](CC)OC(=O)[C@H](C)[C@@H](O[C@H]2C[C@@](C)(OC)[C@@H](O)[C@H](C)O2)[C@H](C)[C@H]1O[C@@H]1O[C@H](C)C[C@H](N(C)C)[C@H]1O	6	28	1.5 (≈ 1.36 µg/mL)
C=CCO[C@]1(C)C[C@@H](C)CN(CCC)[C@H](C)[C@@H](O)[C@](C)(O)[C@@H](CC)OC(=O)[C@H](C)[C@@H](O[C@H]2C[C@@](C)(OC)[C@@H](O)[C@H](C)O2)[C@H](C)[C@H]1O[C@@H]1O[C@H](C)C[C@H](N(C)C)[C@H]1O	15	42	10 (≈ 8.17 µg/mL)
CC[C@H]1OC(=O)[C@H](C)[C@@H](O[C@H]2C[C@@](C)(OC)[C@@H](O)[C@H](C)O2)[C@H](C)[C@@H](O[C@@H]2O[C@H](C)C[C@H](N(C)C)[C@H]2O)[C@](C)(O)C[C@@H](C)/C(=N\OC)[C@H](C)[C@@H](O)[C@]1(C)O	14	22	0.04 (≈ 0.0305 µg/mL)
C=CCN1C[C@H](C)C[C@@](C)(O)[C@H](O[C@@H]2O[C@H](C)C[C@H](N(C)C)[C@H]2O)[C@@H](C)[C@H](O[C@H]2C[C@@](C)(OC)[C@@H](O)[C@H](C)O2)[C@@H](C)C(=O)O[C@H](CC)[C@@](C)(O)[C@H](O)[C@H]1C	13	103	0.3 (≈ 0.233 µg/mL)
CCCN1C[C@H](C)C[C@@](C)(OC)[C@H](O[C@@H]2O[C@H](C)C[C@H](N(C)C)[C@H]2O)[C@@H](C)[C@H](O[C@H]2C[C@@](C)(OC)[C@@H](O)[C@H](C)O2)[C@@H](C)C(=O)O[C@H](CC)[C@@](C)(O)[C@H](O)[C@H]1C	20	106	1.2 (≈ 0.949 µg/mL)
CC[C@H]1OC(=O)[C@H](C)[C@@H](O[C@H]2C[C@@](C)(OC)[C@@H](O)[C@H](C)O2)[C@H](C)[C@@H](O[C@@H]2O[C@H](C)C[C@H](N(C)C)[C@H]2O)[C@](C)(O)C[C@@H](C)CN[C@H](C)[C@@H](O)[C@]1(C)O	65	386	1.2 (≈ 0.882 µg/mL)
CC[C@H]1OC(=O)[C@H](C)[C@@H](O[C@H]2C[C@@](C)(OC)[C@@H](O)[C@H](C)O2)[C@H](C)[C@@H](O[C@@H]2O[C@H](C)C[C@H](N(C)C)[C@H]2O)[C@](C)(OC)C[C@@H](C)C(=O)[C@H](C)[C@@H](O)[C@]1(C)O [CLARITHROMYCIN]	31	260	0.04 (≈ 0.0299 µg/mL)
C=CCN1C[C@H](C)C[C@@](C)(OC)[C@H](O[C@@H]2O[C@H](C)C[C@H](N(C)C)[C@H]2O)[C@@H](C)[C@H](O[C@H]2C[C@@](C)(OC)[C@@H](O)[C@H](C)O2)[C@@H](C)C(=O)O[C@H](CC)[C@@](C)(O)[C@H](O)[C@H]1C	13	84	0.8 (≈ 0.631 µg/mL)
